# Results published in article PMC2634825 (Molecular pharmaceutics, 2009).
# “Also recorded” adds a separate entry of the source.
# Tests used:
# tumor-bearing mouse = experiment: Blocking experiment; assay type: in vivo, mice
# In short: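 Tumour-bearing nude mice were given ~2 μCi of the 99mTc-labelled tracer i.v. together with ~350 μg (~14 mg/kg) excess unlabelled cyclic RGD dimer. The blocker was dissolved in the dose solution at 1.75 mg/mL and filtered. Four animals were killed at 1 h p.i. by pentobarbital overdose, and organ %ID/g was compared with unblocked animals at the same time point.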
# [1] = Biodistribution in athymic nude mice bearing U87MG glioma xenografts; assay type: in vivo; details: mouse; for tissue to tissue ratio at 0.5 h / tissue to tissue ratio at 2 h: female, athymic nu/nu, iv, total radioactivity; for tissue uptake at 0.5 h / tissue uptake at 2 h: in vivo; for tissue uptake at 0.5 h: 30 min p.i.; for tissue uptake at 2 h: 120 min p.i.
# In short: (§1)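 Female athymic nu/nu mice (4–5 weeks old) received 5 × 10⁶ cells s.c. into both mammary fat pads (MDA-MB-435) or both upper flanks (U87MG) and were used 2–4 weeks later with 0.05–0.4 g tumors. Each got ~2 μCi of HPLC-purified tracer in 0.1 mL saline i.v. via the tail vein. Four mice per time point were killed at 30, 60 and 120 min by pentobarbital overdose. Organs were weighed and γ-counted as %ID/g; T/B values are means ± SD.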
# normal athymic nude mice = experiment: Metabolism study; assay type: in vivo
# In short: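 Two normal athymic nude mice per tracer each received 100–120 μCi i.v. via the tail vein. Urine was collected by manual void at 30 and 120 min, mixed with an equal volume of 20% aqueous acetonitrile, centrifuged at 8,000 rpm and filtered (0.20 μ). Feces collected at 2 h were suspended in 2 mL 20% acetonitrile, vortexed and centrifuged.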
# [2] = Biodistribution in athymic nude mice bearing MDA-MB-435 breast cancer xenografts; assay type: in vivo; details: mouse; for tissue to tissue ratio at 2 h: female, athymic nu/nu, tumor and muscle, iv, total radioactivity; for tissue uptake at 0.5 h / tissue uptake at 2 h: in vivo; for tissue uptake at 0.5 h: 30 min p.i.; for tissue uptake at 2 h: 120 min p.i.
# In short: as §1
# [3] = test system: athymic nude mice bearing U87MG glioma xenografts; experiment: Biodistribution in athymic nude mice bearing U87MG glioma xenografts; assay type: in vivo; details: over the 2 h study period
# In short: as §1
# [4] = kidney uptake, MDA-MB-435 model
# [5] = muscle uptake, MDA-MB-435 model
# [6] = tumor uptake, MDA-MB-435 breast tumor
# [7] = blood uptake (blood clearance), U87MG model
SMILES,tissue to tissue ratio at 0.5 h ([1]; tumor and liver),tissue to tissue ratio at 2 h ([1]; tumor and liver),tissue to tissue ratio at 0.5 h ([1]; tumor and whole blood),tissue to tissue ratio at 2 h ([1]; tumor and whole blood),"tissue uptake at 0.5 h ([1]; kidney uptake, U87MG model) [%ID/g]","tissue uptake at 2 h ([1]; kidney uptake, U87MG model) [%ID/g]","tissue uptake at 0.5 h ([1]; muscle uptake, U87MG model) [%ID/g]","tissue uptake at 2 h ([1]; muscle uptake, U87MG model) [%ID/g]","tissue uptake at 0.5 h ([1]; tumor uptake, U87MG glioma) [%ID/g]","tissue uptake at 2 h ([1]; tumor uptake, U87MG glioma) [%ID/g]",tissue to tissue ratio at 2 h [2],"tissue uptake at 0.5 h [2, 6] [%ID/g]","tissue uptake at 2 h [2, 6] [%ID/g]",further results
"N=C(N)NCCC[C@@H]1NC(=O)[C@H](CCCCNC(=O)CCOCCOCCOCCOCCNC(=O)CC[C@H](NC(=O)c2ccc(NN)nc2)C(=O)NCCOCCOCCOCCOCCC(=O)NCCCC[C@@H]2NC(=O)[C@@H](Cc3ccccc3)NC(=O)[C@H](CC(=O)O)NC(=O)CNC(=O)[C@H](CCCNC(=N)N)NC2=O)NC(=O)[C@@H](Cc2ccccc2)NC(=O)[C@H](CC(=O)O)NC(=O)CNC1=O [^99mTc-2PEG4-dimer, [^99mTc(HYNIC-2PEG4-dimer)(tricine)(TPPTS)], metal not drawn]",2.59 ± 0.45,3.33 ± 0.64,9.63 ± 1.32,29.1 ± 8.54,20.8 ± 2.32,10.2 ± 1.37,2.18 ± 0.37,1.27 ± 0.2,11.2 ± 1.96,8.31 ± 2.31,6.52 ± 1.72,5.2 ± 1.74,9.77 ± 2.66,"uptake in the blood and kidneys in the presence of E[c(RGDfK)]2 (tumor-bearing mouse; 60 min p.i., versus without blocking agent): comparable; tumor uptake on co-injection of excess E[c(RGDfK)]2 (tumor-bearing mouse; result in words): partially blocked; metabolic stability during excretion from renal and hepatobiliary routes (normal athymic nude mice; urine and feces over 2 h): high metabolic stability; also recorded: remained intact; also recorded: very high metabolic stability; tissue uptake at 0.5 h [2, 4]: 14.4 ± 4.09 %ID/g; tissue uptake at 2 h [2, 4]: 13.8 ± 5.36 %ID/g; tissue uptake at 0.5 h ([2]; liver uptake, MDA-MB-435 model): 2.97 ± 0.63 %ID/g; tissue uptake at 2 h ([2]; liver uptake, MDA-MB-435 model): 3.27 ± 1.09 %ID/g; tissue uptake at 0.5 h [2, 5]: 1.76 ± 0.56 %ID/g; tissue uptake at 2 h [2, 5]: 1.51 ± 0.35 %ID/g"
"N=C(N)NCCC[C@@H]1NC(=O)[C@H](CCCCNC(=O)CCOCCOCCOCCOCCNC(=O)CC[C@H](NC(=O)CCOCCOCCOCCOCCNC(=O)c2ccc(NN)nc2)C(=O)NCCOCCOCCOCCOCCC(=O)NCCCC[C@@H]2NC(=O)[C@@H](Cc3ccccc3)NC(=O)[C@H](CC(=O)O)NC(=O)CNC(=O)[C@H](CCCNC(=N)N)NC2=O)NC(=O)[C@@H](Cc2ccccc2)NC(=O)[C@H](CC(=O)O)NC(=O)CNC1=O [^99mTc-3PEG4-dimer, [^99mTc(HYNIC-3PEG4-dimer)(tricine)(TPPTS)], metal not drawn]",2.13 ± 0.87,3.49 ± 1.64,6.72 ± 2.88,48.8 ± 18.7,17.6 ± 0.73,9.89 ± 1.2,1.45 ± 0.2,1 ± 0.22,8.17 ± 0.68,9.74 ± 3.22,,,,"tissue uptake at 0.5 h [1, 7]: 1.02 ± 0.22 %ID/g; tissue uptake at 2 h [1, 7]: 0.17 ± 0.02 %ID/g; tissue uptake at 0.5 h ([1]; liver uptake, U87MG model): 3.14 ± 0.18 %ID/g; tissue uptake at 2 h ([1]; liver uptake, U87MG model): 2.92 ± 0.77 %ID/g; tissue uptake at 2 h ([1]; tumor uptake, U87MG glioma, tumor size 0.5 g – 1.6 g or 500 – 1700 mm^3): 4 to 6 %ID/g; tissue uptake at 2 h ([1]; tumor uptake, U87MG glioma, tumor size <0.05 g or <50 mm^3): 2 to 4 %ID/g; glioma uptake relative to ^99mTc-PEG4-monomer [3]: ~3 ×; metabolism during excretion from the hepatobiliary route (normal athymic nude mice; feces at 120 min p.i.): ~ 30%; metabolic stability during excretion from the renal route (normal athymic nude mice; urine at 30 and 120 min p.i.): remained intact"
"N=C(N)NCCC[C@@H]1NC(=O)[C@H](CCCCNC(=O)CC[C@H](NC(=O)CCOCCOCCOCCOCCNC(=O)c2ccc(NN)nc2)C(=O)NCCCC[C@@H]2NC(=O)[C@@H](Cc3ccccc3)NC(=O)[C@H](CC(=O)O)NC(=O)CNC(=O)[C@H](CCCNC(=N)N)NC2=O)NC(=O)[C@@H](Cc2ccccc2)NC(=O)[C@H](CC(=O)O)NC(=O)CNC1=O [^99mTc-PEG4-dimer, [^99mTc(HYNIC-PEG4-dimer)(tricine)(TPPTS)], metal not drawn, reference compound]",,,,,,,,,,,2.91 ± 0.6,3.49 ± 0.62,3.82 ± 0.54,
